# The list shows a part of the results. Unmarked numbers belong to inactive results.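 The calls were made as follows: active = inhibition above 50%; inactive = the rest.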
# Target: Broad substrate specificity ATP-binding cassette transporter ABCG2 (Homo sapiens) (UniProt Q9UNQ0)
# Test: ABCG2 efflux pump inhibitors, confirmation, single point, IgMXP3 cells, ABCB1 counter-screen paired (AID 1453);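 also: 0% = DMSO wells and 100% = nicardipine pump inhibitor wells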
# Conditions: JC-1 efflux, flow cytometry, at 6.6 µM, hits give high values
# In short: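 Assay system: drug-resistant IgMXP3 cells expressing human ABCG2; Input: 3 million cells per mL final in well; Reagent: JC-1 substrate; Doses: single test compound dose, 6.6 µM final; Times: 10 min end-over-end mixing at 25 °C before reading; Technique: high-throughput flow cytometry, JC-1 green median fluorescence, 530 ± 20 nm.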
# Broad substrate specificity ATP-binding cassette transporter ABCG2 (Homo sapiens), sequence (Q9UNQ0 whole entry, looked up): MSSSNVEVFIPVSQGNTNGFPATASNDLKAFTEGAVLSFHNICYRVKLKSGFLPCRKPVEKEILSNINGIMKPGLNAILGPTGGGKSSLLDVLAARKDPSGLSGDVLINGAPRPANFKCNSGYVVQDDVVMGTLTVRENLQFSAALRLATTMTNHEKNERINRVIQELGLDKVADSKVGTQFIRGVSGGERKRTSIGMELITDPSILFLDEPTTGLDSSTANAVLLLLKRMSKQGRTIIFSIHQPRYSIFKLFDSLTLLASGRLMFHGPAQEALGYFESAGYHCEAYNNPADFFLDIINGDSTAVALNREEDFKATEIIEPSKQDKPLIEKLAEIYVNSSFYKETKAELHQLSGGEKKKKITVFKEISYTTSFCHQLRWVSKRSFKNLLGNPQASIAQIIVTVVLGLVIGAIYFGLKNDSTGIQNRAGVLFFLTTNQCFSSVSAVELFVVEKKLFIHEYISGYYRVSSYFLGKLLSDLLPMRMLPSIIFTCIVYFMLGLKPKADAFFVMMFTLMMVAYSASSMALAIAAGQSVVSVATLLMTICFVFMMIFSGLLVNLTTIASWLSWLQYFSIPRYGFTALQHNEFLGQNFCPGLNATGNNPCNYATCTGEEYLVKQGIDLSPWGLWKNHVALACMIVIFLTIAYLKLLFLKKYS
compound,measurement,value
COC(=O)COc1cc(C)cc2oc(=O)c3c(c12)CCCC3,inhibition,22.6%

# Reference: PubChem BioAssay AID1453 (NMMLSC, 2008)
